Experimental data published in ChEMBL document CHEMBL4316593 (Eur J Med Chem, 2019).

Columns and labels:
U-87 MG [1] = assay: Induction of apoptosis in human U87 cells assessed as change in BAX gene expression at cytotoxic IC50 measured after 48 hrs […] relative to control; format: functional, U-87MG ATCC
Summary of the method: (§1)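 U87 cells grown in MEM with 10% FBS at 37°C, 5% CO2. Cells exposed to IC50 of test compound for 48 hrs, alongside untreated and cisplatin controls, each condition in triplicate. RNA isolated and profiled; differential expression called with DESeq2 (q-value < 0.05, fold change > 1.5), fold change versus untreated.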

[2] = Inhibition of RTK/PI3K/AKT/mTOR signaling in human U87 cells assessed as up regulation of RPS14 gene expression at cytotoxic IC50 measured after 48 hrs relative to control; format: cell-based; conditions: U-87MG ATCC
Summary of the method: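 U87 cells were exposed for 48 hrs at 37°C under 5% CO₂, with cisplatin and untreated controls, all in triplicate. RNA was isolated by the same protocol for every sample and expression profiled from mapped reads. Differential expression against untreated cells was called in DESeq2 (q-value < 0.05, fold change > 1.5).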

[3] = Inhibition of RTK/PI3K/AKT/mTOR signaling in human U87 cells assessed as up regulation of COX19, cytochrome c oxidase assembly factor gene expression at cytotoxic IC50 measured after 48 hrs relative to control; format: cell-based; conditions: U-87MG ATCC
Summary of the method: (§2)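 Cells were exposed for 48hrs at 37°C in humidified 5% CO₂ to the compound at its previously determined IC₅₀, with Cisplatin at its IC₅₀ and an untreated negative control alongside. Each condition was run in triplicate. RNA was isolated from all samples by the same protocol. Genes were called differentially expressed by DESeq2 at q-value < 0.05 and fold change > 1.5.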

U-87 MG [4] = assay: Induction of DNA damage in human U87 cells assessed as change in DTL gene expression at cytotoxic IC50 measured after 48 hrs […] relative to control; format: functional, U-87MG ATCC
Summary of the method: (§3)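 U87 expression profiling. Cells incubated 48hrs at 37°C, 5% CO₂ with the IC₅₀ concentration, alongside a cisplatin and an untreated control, in triplicate. RNA was isolated by one common protocol and profiled. DEGs were called with DESeq2 (q < 0.05, fold change > 1.5) and expressed as fold change versus untreated.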

[5] = Inhibition of RTK/PI3K/AKT/mTOR signaling in human U87 cells assessed as down regulation of TAF13 gene expression at cytotoxic IC50 measured after 48 hrs relative to control; format: cell-based; conditions: U-87MG ATCC; summary of the method: as §2
U-87 MG [6] = assay: Induction of apoptosis in human U87 cells assessed as change in FOS gene expression at cytotoxic IC50 measured after 48 hrs […] relative to control; format: functional, U-87MG ATCC; summary of the method: as §1
MEF = assay: Cytotoxicity against MEF assessed as cell death at 100 uM measured after 48 hrs by trypan blue dye-based cell counting analysis; conditions: mouse
[7] = Inhibition of RTK/PI3K/AKT/mTOR signaling in human U87 cells assessed as up regulation of AHNAK2 gene expression at cytotoxic IC50 measured after 48 hrs relative to control; format: cell-based; conditions: U-87MG ATCC; summary of the method: as §2
[8] = Inhibition of RTK/PI3K/AKT/mTOR signaling in human U87 cells assessed as down regulation of ZMAT2 gene expression at cytotoxic IC50 measured after 48 hrs relative to control; format: cell-based; conditions: U-87MG ATCC; summary of the method: as §2
[9] = Inhibition of RTK/PI3K/AKT/mTOR signaling in human U87 cells assessed as down regulation of TSPAN33 gene expression at cytotoxic IC50 measured after 48 hrs relative to control; format: cell-based; conditions: U-87MG ATCC; summary of the method: as §2
U-87 MG [10] = assay: Induction of DNA damage in human U87 cells assessed as change in PEA15 gene expression at cytotoxic IC50 measured after 48 hrs […] relative to control; format: functional, U-87MG ATCC; summary of the method: as §3
U-87 MG [11] = assay: Cell cycle arrest in human U87 cells assessed as change in CDK6 gene expression at cytotoxic IC50 measured after 48 hrs […] relative to control; format: functional, U-87MG ATCC; summary of the method: as §3
U-87 MG [12] = assay: Induction of apoptosis in human U87 cells assessed as change in BCL2L1 gene expression at cytotoxic IC50 measured after 48 hrs […] relative to control; format: functional, U-87MG ATCC; summary of the method: as §1
[13] = Inhibition of RTK/PI3K/AKT/mTOR signaling in human U87 cells assessed as up regulation of retinoic acid receptor alpha gene expression at cytotoxic IC50 measured after 48 hrs relative to control; format: cell-based; conditions: U-87MG ATCC
U-87 MG [14] = assay: Cell cycle arrest in human U87 cells assessed as change in CDC6 gene expression at cytotoxic IC50 measured after 48 hrs […] relative to control; format: functional, U-87MG ATCC; summary of the method: as §3
[15] = Inhibition of RTK/PI3K/AKT/mTOR signaling in human U87 cells assessed as down regulation of MAFF gene expression at cytotoxic IC50 measured after 48 hrs relative to control; format: cell-based; conditions: U-87MG ATCC; summary of the method: as §2
U-87 MG [16] = assay: Cell cycle arrest in human U87 cells assessed as change in CREBBP gene expression at cytotoxic IC50 measured after 48 hrs […] relative to control; format: functional, U-87MG ATCC; summary of the method: as §3
[17] = Inhibition of RTK/PI3K/AKT/mTOR signaling in human U87 cells assessed as down regulation of TEX14 gene expression at cytotoxic IC50 measured after 48 hrs relative to control; format: cell-based; conditions: U-87MG ATCC; summary of the method: as §2
[18] = Inhibition of RTK/PI3K/AKT/mTOR signaling in human U87 cells assessed as down regulation of FLII gene expression at cytotoxic IC50 measured after 48 hrs relative to control; format: cell-based; conditions: U-87MG ATCC; summary of the method: as §1
U-87 MG [19] = assay: Induction of apoptosis in human U87 cells assessed as change in TUBA4A gene expression at cytotoxic IC50 measured after 48 hrs by […] relative to control; format: functional, U-87MG ATCC; summary of the method: as §1
U-87 MG [20] = assay: Induction of DNA damage in human U87 cells assessed as change in PIDD1 gene expression at cytotoxic IC50 measured after 48 hrs […] relative to control; format: functional, U-87MG ATCC; summary of the method: as §3
[21] = Inhibition of RTK/PI3K/AKT/mTOR signaling in human U87 cells assessed as up regulation of WW domain containing transcription regulator 1 gene expression at cytotoxic IC50 measured after 48 hrs relative to control; format: cell-based; conditions: U-87MG ATCC
[22] = Inhibition of RTK/PI3K/AKT/mTOR signaling in human U87 cells assessed as down regulation of SIDT2 gene expression at cytotoxic IC50 measured after 48 hrs relative to control; format: cell-based; conditions: U-87MG ATCC; summary of the method: as §2
U-87 MG [23] = assay: Cell cycle arrest in human U87 cells assessed as change in E2F2 gene expression at cytotoxic IC50 measured after 48 hrs […] relative to control; format: functional, U-87MG ATCC; summary of the method: as §3
U-87 MG [24] = assay: Cell cycle arrest in human U87 cells assessed as change in CDK1 gene expression at cytotoxic IC50 measured after 48 hrs […] relative to control; format: functional, U-87MG ATCC; summary of the method: as §3
U-87 MG [25] = assay: Induction of DNA damage in human U87 cells assessed as change in SFN gene expression at cytotoxic IC50 measured after 48 hrs […] relative to control; format: functional, U-87MG ATCC; summary of the method: as §1
[26] = Inhibition of RTK/PI3K/AKT/mTOR signaling in human U87 cells assessed as up regulation of SLC45A3 gene expression at cytotoxic IC50 measured after 48 hrs relative to control; format: cell-based; conditions: U-87MG ATCC
[27] = Inhibition of RTK/PI3K/AKT/mTOR signaling in human U87 cells assessed as up regulation of lemur tyrosine kinase 3 gene expression at cytotoxic IC50 measured after 48 hrs relative to control; format: cell-based; conditions: U-87MG ATCC
U-87 MG [28] = assay: Induction of DNA damage in human U87 cells assessed as change in TRIAP1 gene expression at cytotoxic IC50 measured after 48 hrs […] relative to control; format: functional, U-87MG ATCC; summary of the method: as §1

Structure (SMILES): CC(=O)C(=NNc1ccccc1C#N)C(C)=O
- log2FC (U-87 MG [1]): 2.512
- log2FC [2]: 0.607
- log2FC [3]: 1.33
- fold change (FC) (U-87 MG [4]): 1.519
- log2FC [5]: -1.05
- log2FC (U-87 MG [6]): -3.569
- Activity (MEF): < 20%
- log2FC [7]: 0.621
- log2FC [8]: -0.716
- log2FC [9]: -0.666
- fold change (FC) (U-87 MG [10]): -1.195
- fold change (FC) (U-87 MG [11]): -1.311
- log2FC (U-87 MG [12]): 0.9994
- log2FC [13]: 1.04
- fold change (FC) (U-87 MG [14]): 1.009
- log2FC [15]: -1.1
- fold change (FC) (U-87 MG [16]): -1.086
- log2FC [17]: -3.88
- log2FC [18]: -0.583
- log2FC (U-87 MG [19]): 1.583
- fold change (FC) (U-87 MG [20]): 2.467
- log2FC [21]: 0.981
- log2FC [22]: -0.671
- fold change (FC) (U-87 MG [23]): 2.384
- fold change (FC) (U-87 MG [24]): 1.569
- fold change (FC) (U-87 MG [25]): 1.949
- log2FC [26]: 1.61
- log2FC [27]: 0.868
- fold change (FC) (U-87 MG [28]): 2.018
